From ChEMBL document CHEMBL4480434, “Anacolosins A-F and Corymbulosins X and Y, Clerodane Diterpenes from Anacolosa clarkii Exhibiting Cytotoxicity toward Pediatric Cancer Cell Lines” (2019)

Legend:
Assay type in all cases: functional
A673 [1] = test: Antiproliferative activity against human A673 cells assessed as growth inhibition after 48 hrs by sulforhodamine B assay; settings: A673, 48 h
How it was run: (§1)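 A-673, SJCRH30 and Hep293TT cells in RPMI-1640 with 5% FBS and 0.5% gentamycin at 37 °C, 5% CO2, seeded at 4000–6000 cells/well and adhered overnight. DMSO solutions added to triplicate wells (0.5% v/v DMSO final) for 48 h. Medium removed, cells fixed with 10% TCA, SRB absorbance compared with vehicle and time-0 plates. TGI from nonlinear regression; n = 3, mean ± SEM.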

[2] = Antiproliferative activity against human SJCRH30 cells assessed as growth inhibition after 48 hrs by sulforhodamine B assay; how it was run: as §1
[3] = Antiproliferative activity against human D283 cells assessed as growth inhibition after 48 hrs by sulforhodamine B assay; settings: D283, 48 h
How it was run: (§2)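 D283 medulloblastoma cells grown in IMEM with 5% FBS and 0.3% gentamycin at 37 °C, 5% CO2, plated at 4000–6000 cells/well overnight. Compound in DMSO (0.5% v/v final), triplicate wells, 48 h. Because cells adhere poorly, 20% TCA added directly to the medium for fixation. SRB absorbance referenced to vehicle and time-0 plates; TGI by nonlinear regression, n = 3, mean ± SEM.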

Hep293TT [4] = test: Antiproliferative activity against human Hep293TT cells assessed as growth inhibition after 48 hrs by sulforhodamine B assay; how it was run: as §1
A673 [5] = test: Antiproliferative activity against human A673 cells assessed as growth inhibition after 48 hrs by sulforhodamine B assay relative to control; settings: A673, 48 h; how it was run: as §1
[6] = Antiproliferative activity against human SJCRH30 cells assessed as growth inhibition after 48 hrs by sulforhodamine B assay relative to control; how it was run: as §1
[7] = Antiproliferative activity against human D283 cells assessed as growth inhibition after 48 hrs by sulforhodamine B assay relative to control; settings: D283, 48 h; how it was run: as §2
Hep293TT [8] = test: Antiproliferative activity against human Hep293TT cells assessed as growth inhibition after 48 hrs by sulforhodamine B assay relative to control; how it was run: as §1

For `C=CC(=C)CCC1(C)C(C)CC(=O)C23C(=C[C@H](OC(=O)CC(C)C)CC12)[C@@H](OC(C)=O)O[C@H]3OC(C)=O` (some centres undefined), the TGI (A673 [1]) was 1100 nM, the TGI [2] was 670 nM and the TGI [3] was 660 nM. It also gave a TGI (Hep293TT [4]) of 1000 nM, an Emax (A673 [5]) of 100% and an Emax [6] of 100%. The Emax [7] was 100% and the Emax (Hep293TT [8]) was 100%.

Work on `C=CC(=C)CCC1(C)C(C)CC(=O)C23C(=C[C@H](OC(=O)CCC)CC12)[C@@H](OC(C)=O)O[C@H]3OC(C)=O` (some centres undefined) yielded a TGI (A673 [1]) of 1000 nM, a TGI [2] of 500 nM and a TGI [3] of 600 nM. It also gave a TGI (Hep293TT [4]) of 900 nM, an Emax (A673 [5]) of 100% and an Emax [6] of 100%. For the same molecule, the Emax [7] was 100% and the Emax (Hep293TT [8]) was 100%.

`C=CC(=C)CCC1(C)C(C)CC(=O)C23C(=C[C@H](OC(=O)C(C)C)CC12)[C@@H](OC(C)=O)O[C@H]3OC(C)=O` (some centres undefined) gave a TGI (A673 [1]) of 4100 nM, a TGI [2] of 2300 nM and a TGI [3] of 2300 nM. It also gave a TGI (Hep293TT [4]) of 3200 nM, an Emax (A673 [5]) of 100% and an Emax [6] of 100%. For the same molecule, the Emax [7] was 100% and the Emax (Hep293TT [8]) was 100%.

Work on `C=CC(=C)CCC1(C)C(C)CC(=O)C23C(=C[C@H](OC(=O)[C@@H](C)CC)CC12)[C@@H](OC(C)=O)O[C@H]3OC(C)=O` (some centres undefined) yielded a TGI (A673 [1]) of 1200 nM, a TGI [2] of 730 nM and a TGI [3] of 660 nM. The TGI (Hep293TT [4]) was 800 nM, the Emax (A673 [5]) was 100% and the Emax [6] was 100%. For the same molecule, the Emax [7] was 100% and the Emax (Hep293TT [8]) was 100%.

Molecule `C=CC(=C)CCC1(C)C(C)CC(O)C23C(=C[C@H](OC(=O)CC)CC12)[C@@H](OC(C)=O)O[C@H]3OC(C)=O` (some centres undefined) has a TGI (A673 [1]) of 900 nM, a TGI [2] of 360 nM and a TGI [3] of 500 nM. The TGI (Hep293TT [4]) was 300 nM, the Emax (A673 [5]) was 100% and the Emax [6] was 100%. The Emax [7] was 100% and the Emax (Hep293TT [8]) was 100%.

`C=CC(=C)CCC1(C)C(C)CC(=O)C23C(=C[C@H](OC(=O)CC)CC12)[C@@H](OC(C)=O)O[C@H]3OC(C)=O` (some centres undefined) showed a TGI (A673 [1]) of 1100 nM, a TGI [2] of 520 nM and a TGI [3] of 700 nM. It also gave a TGI (Hep293TT [4]) of 1000 nM, an Emax (A673 [5]) of 100% and an Emax [6] of 100%. The Emax [7] was 100% and the Emax (Hep293TT [8]) was 100%.

`C=CC(=C)CCC1(C)C(C)CC(O)C23C(=C[C@H](OC(=O)CC(C)C)CC12)[C@@H](OC(C)=O)O[C@H]3OC(C)=O` (some centres undefined) showed a TGI (A673 [1]) of 700 nM, a TGI [2] of 340 nM and a TGI [3] of 360 nM. The TGI (Hep293TT [4]) was 220 nM, the Emax (A673 [5]) was 100% and the Emax [6] was 100%. For the same molecule, the Emax [7] was 100% and the Emax (Hep293TT [8]) was 100%.

Work on `C=CC(=C)CCC1(C)C(C)CC(O)C23C(=C[C@H](OC(=O)/C(C)=C\C)CC12)[C@@H](OC(C)=O)O[C@H]3OC(C)=O` (some centres undefined) yielded a TGI (A673 [1]) of 1000 nM, a TGI [2] of 440 nM and a TGI [3] of 700 nM. It also gave a TGI (Hep293TT [4]) of 280 nM, an Emax (A673 [5]) of 100% and an Emax [6] of 100%. For the same molecule, the Emax [7] was 100% and the Emax (Hep293TT [8]) was 100%.

Work on `C=CC(=C)CCC1(C)C(C)CC(O)C23C(=C[C@H](OC(=O)[C@@H](C)CC)CC12)[C@@H](OC(C)=O)O[C@H]3OC(C)=O` (some centres undefined) yielded a TGI (A673 [1]) of 1700 nM, a TGI [2] of 800 nM and a TGI [3] of 1100 nM. The TGI (Hep293TT [4]) was 600 nM, the Emax (A673 [5]) was 100% and the Emax [6] was 100%. For the same molecule, the Emax [7] was 100% and the Emax (Hep293TT [8]) was 100%.

Work on `C=CC(=C)CCC1(C)C(C)CC(=O)C23C(=C[C@H](OC(=O)/C(C)=C\C)CC12)[C@@H](OC(C)=O)O[C@H]3OC(C)=O` (some centres undefined) yielded a TGI (A673 [1]) of 3100 nM, a TGI [2] of 1900 nM and a TGI [3] of 2000 nM. The TGI (Hep293TT [4]) was 1800 nM, the Emax (A673 [5]) was 100% and the Emax [6] was 100%. The Emax [7] was 100% and the Emax (Hep293TT [8]) was 100%.

For `CCC1=C[C@@H]2CN(C1)Cc1c([nH]c3ccccc13)[C@@](C(=O)OC)(c1cc3c(cc1OC)N(C)[C@H]1[C@@](O)(C(=O)OC)[C@H](OC(C)=O)[C@]4(CC)C=CCN5CC[C@]31[C@@H]54)C2` [VINORELBINE], the TGI (A673 [1]) was 6 nM, the TGI [2] was 6 nM and the TGI [3] was 80 nM. For the same molecule, the TGI (Hep293TT [4]) was 80 nM.
